Columns and labels:
[1] = tested on: Human immunodeficiency virus 1; assay: Antiviral activity against HIV1 4755-5 harboring reverse transcriptase 41L/44D/67N/69D/118I/210W/215Y/184V mutant gene infected in human PBMC by ELISA; type: functional, organism-based; settings: Human immunodeficiency virus 1, 4755-5
Procedure, shortened: (§1)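 Fresh PBMCs pooled from at least two HIV- and HBV-seronegative donors, stimulated with PHA 4 μg/ml for 48–72 h and kept in rhIL-2 20 U/ml. Seeded at 5 × 10^4 cells/well and infected with RT-mutant HIV-1 clones at MOI ~0.1. Nine compound concentrations, triplicate wells, 7-day incubation. EC50 reported as mean ± SD of one to three independent experiments.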

[2] = tested on: Human immunodeficiency virus 1; assay: Antiviral activity against HIV1 isolate 166 harboring reverse transcriptase L74V mutant gene obtained as site-directed mutant of NL4-3 by phenosense assay relative to wild type; type: functional
Procedure, shortened: (§2)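 Recombinant-virus PhenoSense HIV assay run on a panel of 30 NRTI-resistant HIV-1 mutants and two wild-type viruses. Each virus is tested across increasing drug concentrations to give an inhibition curve and EC50. Fold change is the test recombinant EC50 divided by the EC50 of the drug-sensitive wild-type reference virus.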

[3] = tested on: Human immunodeficiency virus 1; assay: Antiviral activity against HIV1 isolate 058 harboring reverse transcriptase M41L/D67N/K70R/L210W/T215F/K219Q mutant gene by phenosense assay relative to wild type; type: functional; procedure, shortened: as §2
[4] = tested on: Human immunodeficiency virus 1; assay: Antiviral activity against HIV1 isolate 060 harboring reverse transcriptase M41L/D67N/K70R/L210W/T215Y/K219E mutant gene by phenosense assay relative to wild type; type: functional; procedure, shortened: as §2
[5] = tested on: Human immunodeficiency virus 1; assay: Antiviral activity against HIV1 isolate 166 harboring reverse transcriptase L74V mutant gene obtained as site-directed mutant of NL4-3 by phenosense assay; type: functional, organism-based; settings: Human immunodeficiency virus 1, isolate 166; procedure, shortened: as §2
[6] = tested on: Human immunodeficiency virus 1; assay: Antiviral activity against HIV1 isolate 066 harboring reverse transcriptase 184V mutant gene by phenosense assay; type: functional, organism-based; settings: Human immunodeficiency virus 1, isolate 066; procedure, shortened: as §2
[7] = tested on: Human immunodeficiency virus 1; assay: Antiviral activity against HIV1 isolate 153 harboring reverse transcriptase L74V mutant gene by phenosense assay relative to wild type; type: functional; procedure, shortened: as §2
[8] = tested on: Human immunodeficiency virus 1; assay: Antiviral activity against HIV1 isolate 192 harboring reverse transcriptase M41L/T215Y mutant gene by phenosense assay; type: functional, organism-based; settings: Human immunodeficiency virus 1, isolate 192; procedure, shortened: as §2
[9] = tested on: Human immunodeficiency virus 1; assay: Antiviral activity against HIV1 isolate 206 harboring reverse transcriptase D67N/K70R mutant gene by phenosense assay; type: functional, organism-based; settings: Human immunodeficiency virus 1, isolate 206
Procedure, shortened: (§3)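 PhenoSense HIV recombinant virus assay: patient-derived HIV-1 with major NRTI resistance mutations tested against increasing drug concentrations to give inhibition curves. EC50 is the concentration giving 50% inhibition. Fold change is the test recombinant EC50 divided by the EC50 of a drug-sensitive wild-type reference virus. Panel of 30 NRTI-resistant isolates plus two wild-type viruses.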

[10] = tested on: Human immunodeficiency virus 1; assay: Antiviral activity against HIV1 isolate 061 harboring reverse transcriptase M41L/D67N/K70R/M184V/L210W/T215Y/K219E mutant gene by phenosense assay; type: functional, organism-based; settings: Human immunodeficiency virus 1, isolate 061; procedure, shortened: as §2
[11] = tested on: Human immunodeficiency virus 1; assay: Antiviral activity against HIV1 isolate 070 harboring reverse transcriptase 65R/S68G mutant gene by phenosense assay; type: functional, organism-based; settings: Human immunodeficiency virus 1, isolate 070; procedure, shortened: as §2
[12] = tested on: Human immunodeficiency virus 1; assay: Antiviral activity against HIV1 isolate 058 harboring reverse transcriptase M41L/D67N/K70R/L210W/T215F/K219Q mutant gene by phenosense assay; type: functional, organism-based; settings: Human immunodeficiency virus 1, isolate 058; procedure, shortened: as §2
[13] = tested on: Human immunodeficiency virus 1; assay: Antiviral activity against HIV1 52534-2 harboring reverse transcriptase 41L//74V/210W/215Y/184V/69SSS mutant gene infected in human PBMC by ELISA; type: functional, organism-based; settings: Human immunodeficiency virus 1, 52534-2; procedure, shortened: as §1
[14] = tested on: Human immunodeficiency virus 1; assay: Antiviral activity against HIV1 isolate 157 harboring reverse transcriptase L74V/M184V mutant gene by phenosense assay relative to wild type; type: functional; procedure, shortened: as §2
[15] = tested on: Human immunodeficiency virus 1; assay: Antiviral activity against HIV1 isolate 188 harboring reverse transcriptase T215Y/M184V mutant gene by phenosense assay relative to wild type; type: functional; procedure, shortened: as §2
[16] = tested on: Human immunodeficiency virus 1; assay: Antiviral activity against HIV1 71361-1 harboring reverse transcriptase 65R mutant gene infected in human PBMC by ELISA; type: functional, organism-based; settings: Human immunodeficiency virus 1, 71361-1; procedure, shortened: as §1
[17] = tested on: Human immunodeficiency virus 1; assay: Antiviral activity against HIV1 isolate 174 harboring reverse transcriptase M184V mutant gene obtained as site-directed mutant of NL4-3 by phenosense assay; type: functional, organism-based; settings: Human immunodeficiency virus 1, isolate 174; procedure, shortened: as §2
[18] = tested on: Human immunodeficiency virus 1; assay: Antiviral activity against HIV1 isolate 220 harboring reverse transcriptase K70E/M184V mutant gene by phenosense assay; type: functional, organism-based; settings: Human immunodeficiency virus 1, isolate 220; procedure, shortened: as §3
[19] = tested on: Human immunodeficiency virus 1; assay: Antiviral activity against HIV1 isolate 194 harboring reverse transcriptase M41L/T215Y/M184V mutant gene by phenosense assay; type: functional, organism-based; settings: Human immunodeficiency virus 1, isolate 194; procedure, shortened: as §2
[20] = tested on: Human immunodeficiency virus 1; assay: Antiviral activity against HIV1 isolate 056 expressing wild type reverse transcriptase gene by phenosense assay; type: functional, organism-based; settings: Human immunodeficiency virus 1, isolate 056
Procedure, shortened: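 In the PhenoSense recombinant virus assay, virus was tested against increasing drug concentrations. EC50 came from the inhibition curve and was compared with a drug-sensitive reference virus.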

[21] = tested on: Human immunodeficiency virus 1; assay: Antiviral activity against HIV1 isolate 067 harboring reverse transcriptase A62V/D67G/T69SVG/V75I/T215I mutant gene by phenosense assay relative to wild type; type: functional; procedure, shortened: as §2
[22] = tested on: Human immunodeficiency virus 1; assay: Antiviral activity against HIV1 isolate 160 harboring reverse transcriptase S68G/V75(I/T)/F77L/Y115F/F116Y /Q151M mutant gene by phenosense assay relative to wild type; type: functional; procedure, shortened: as §2
[23] = tested on: Human immunodeficiency virus 1; assay: Antiviral activity against HIV1 isolate 061 harboring reverse transcriptase M41L/D67N/K70R/M184V/L210W/T215Y/K219E mutant gene by phenosense assay relative to wild type; type: functional; procedure, shortened: as §2
[24] = tested on: Human immunodeficiency virus 1; assay: Antiviral activity against HIV1 isolate 215 harboring reverse transcriptase D67N/K70E mutant gene by phenosense assay relative to wild type; type: functional; procedure, shortened: as §3
[25] = tested on: Human immunodeficiency virus 1; assay: Antiviral activity against HIV1 isolate 204 harboring reverse transcriptase M41L/L210W/T215Y/M184V mutant gene by phenosense assay; type: functional, organism-based; settings: Human immunodeficiency virus 1, isolate 204; procedure, shortened: as §3
[26] = tested on: Human immunodeficiency virus 1; assay: Antiviral activity against HIV1 isolate 185 harboring reverse transcriptase T215Y mutant gene by phenosense assay; type: functional, organism-based; settings: Human immunodeficiency virus 1, isolate 185; procedure, shortened: as §2
[27] = tested on: Human immunodeficiency virus 1; assay: Antiviral activity against HIV1 isolate 200 harboring reverse transcriptase M41L/L210W/T215Y mutant gene by phenosense assay relative to wild type; type: functional; procedure, shortened: as §2
[28] = tested on: Human immunodeficiency virus 1; assay: Antiviral activity against HIV1 isolate 185 harboring reverse transcriptase T215Y mutant gene by phenosense assay relative to wild type; type: functional; procedure, shortened: as §2
[29] = tested on: Human immunodeficiency virus 1; assay: Antiviral activity against HIV1 7303-3 harboring reverse transcriptase 41L/44D/67N/69D/118I/210W/215Y mutant gene infected in human PBMC by ELISA; type: functional, organism-based; settings: Human immunodeficiency virus 1, 7303-3; procedure, shortened: as §1
[30] = tested on: Human immunodeficiency virus 1; assay: Antiviral activity against HIV1 1617-1 harboring reverse transcriptase 69K/70G/75I/77L/116Y/151M/184V mutant gene infected in human PBMC by ELISA; type: functional, organism-based; settings: Human immunodeficiency virus 1, 1617-1; procedure, shortened: as §1
[31] = tested on: Human immunodeficiency virus 1; assay: Antiviral activity against HIV1 isolate 174 harboring reverse transcriptase M184V mutant gene obtained as site-directed mutant of NL4-3 by phenosense assay relative to wild type; type: functional; procedure, shortened: as §2
[32] = tested on: Human immunodeficiency virus 1; assay: Antiviral activity against HIV1 isolate 160 harboring reverse transcriptase S68G/V75(I/T)/F77L/Y115F/F116Y /Q151M mutant gene by phenosense assay; type: functional, organism-based; settings: Human immunodeficiency virus 1, isolate 160; procedure, shortened: as §2

For `CCCCCCCCCCCCCCCCOCCCOP(=O)(O)CO[C@H](C)Cn1cnc2c(N)ncnc21` [TENOFOVIR EXALIDEX], the EC50 [1] was 3.1 nM, the “fold change (FC)” value [2] was 0.8 and the “fold change (FC)” value [3] was 4.6. For the same molecule, the “fold change (FC)” value [4] was 3.3, the EC50 [5] was 1.5 nM and the EC50 [6] was 1.4 nM. The “fold change (FC)” value [7] was 0.66, the EC50 [8] was 3.9 nM and the EC50 [9] was 5.6 nM. The EC50 [10] was 6.1 nM, the EC50 [11] was 3.6 nM and the EC50 [12] was 8.5 nM. The EC50 [13] was 9 nM, the “fold change (FC)” value [14] was 0.36 and the “fold change (FC)” value [15] was 0.9. The EC50 [16] was 13 nM, the EC50 [17] was 1.2 nM and the EC50 [18] was 1.3 nM. The EC50 [19] was 2.9 nM, the EC50 [20] was 1.7 nM and the “fold change (FC)” value [21] was 31. The “fold change (FC)” value [22] was 2, the “fold change (FC)” value [23] was 2.1 and the “fold change (FC)” value [24] was 1.2. The EC50 [25] was 2.5 nM, the EC50 [26] was 5 nM and the “fold change (FC)” value [27] was 3.2. The “fold change (FC)” value [28] was 2.7, the EC50 [29] was 19 nM and the EC50 [30] was 5 nM. The “fold change (FC)” value [31] was 0.62 and the EC50 [32] was 3.7 nM.

Source: ChEMBL document CHEMBL1629690, “Development of hexadecyloxypropyl tenofovir (CMX157) for treatment of infection caused by wild-type and nucleoside/nucleotide-resistant HIV” (Antimicrob Agents Chemother, 2010)
